Test results from ChEMBL document CHEMBL1126752, “Synthesis and biological activity of cis-(3aR)-(-)-2,3,3a,4,5,9b-hexahydro- 3-propyl-1H-benz[e]indole-9-carboxamide: a potent and selective 5-HT1A receptor agonist with good oral availability” (J Med Chem, 1993).
Calls of active or inactive are those of the source. The rule behind the calls is not given here.

Key:
Rattus norvegicus [1] = assay: DOPA accumulation in limbic system of reserpinized rats following subcutaneous administration at highest dose tested (50 umol/kg); Inactive; assay type: functional, organism-based
Felis catus [2] = assay: Percent arterial blood pressure at sympathetic nerve discharge in anesthetized cat; assay type: functional
Method in brief: (§1)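 Adult cats (2.5-4.0 kg) anesthetized with ketamine 11 mg/kg im then chloralose 80 mg/kg iv. Animals paralyzed with gallamine, ventilated, and kept at 37-38 °C. Blood pressure recorded via femoral artery. Sympathetic activity quantified by cumulative integration. Increasing doses given iv cumulatively at 20-min intervals.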

Rattus norvegicus [3] = assay: DOPA accumulation in corpus striatum of reserpinized rats following subcutaneous administration at highest dose tested (50 umol/kg); Inactive; assay type: functional, organism-based
Mus musculus [4] = assay: Swimming activity of the treated mice/control mice at 3.9 umol/kg, sc; assay type: functional
Rattus norvegicus [5] = assay: DOPA accumulation in hemispheres of reserpinized rats following subcutaneous administration at highest dose tested (50 umol/kg); Inactive; assay type: functional, organism-based
Felis catus [6] = assay: Inhibition of sympathetic nerve discharge (SND) in anesthetized cat; assay type: functional; method in brief: as §1
Rattus norvegicus [7] = assay: 5-HTP accumulation in hemispheres of reserpinized rats following subcutaneous administration; assay type: functional; settings: sc
[8] = Half-life in rats; assay type: ADME, organism-based; settings: rat, in vivo
Method in brief: (§2)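 Male Sprague-Dawley rats (300 g) sampled from arterial catheters 24 h after surgery over 10-24 h. Dosing was 5 µmol/kg iv and 40 µmol/kg po, with oral rats fasted 18 h. Parent drug in blood measured by GC/MS after pH 11 dichloromethane extraction with internal standard, samples run in duplicate. Availability from po/iv AUC ratio (n = 4).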

Rattus norvegicus [9] = assay: 5-HTP accumulation in corpus striatum of reserpinized rats following subcutaneous administration; assay type: functional; settings: sc
Rattus norvegicus [10] = organism: Rattus norvegicus; assay: Inhibition of 5-HT1A cell firing in rats; assay type: functional
Method in brief: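 Male Sprague-Dawley rats (280-330 g) under chloral hydrate anesthesia (400 mg/kg ip), drug given iv via femoral vein in distilled water. Dorsal raphe serotonergic neurons recorded extracellularly and confirmed histologically by dye deposit. Firing rate followed by integrated ratemeter.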

Mus musculus [11] = assay: Swimming activity of the treated mice/control mice at 12 umol/kg, sc (p < 0.001); assay type: functional
Rattus norvegicus [12] = assay: Oral availability obtained from blood plasma levels of the parent compound following 5 umol /kg intravenous and 40 umol /kg peroral administration; assay type: functional, organism-based; method in brief: as §2
Felis catus [13] = assay: Maximum decrease in blood pressure observed following 1 mg/kg dose in anesthetized cat; assay type: functional; set-up: unit not given here; method in brief: as §1
Rattus norvegicus [14] = organism: Rattus norvegicus; assay: Compound was tested for gross behavioral response in rats; partial 5-HT syndrome; assay type: functional, organism-based
Rattus norvegicus [15] = assay: In vivo motor activity at 12.5 umol/kg (sc) in male rats expressed as accumulated counts/30 min (p < 0.001); assay type: functional
Mus musculus [16] = assay: Effect on hypothermia in mice following peroral administration; settings: po
Felis catus [17] = assay: Maximum decrease in sympathetic nerve discharge in anesthetized cat; assay type: functional
Method in brief: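 Cats (2.5-4.0 kg) anesthetized with ketamine 11 mg/kg im then chloralose 80 mg/kg iv, paralyzed with gallamine and ventilated, rectal temperature kept at 37-38 °C. Increasing iv doses given cumulatively at 20-min intervals; sympathetic activity quantified by cumulative integration and expressed as percent of control.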

Mus musculus [18] = assay: Swimming activity of the treated mice/control mice at 39 umol/kg, sc; assay type: functional
Mus musculus [19] = assay: Effect on hypothermia in mice following subcutaneous administration; settings: sc
Rattus norvegicus [20] = assay: 5-HTP accumulation in limbic system of reserpinized rats following subcutaneous administration; assay type: functional; settings: sc
[21] = molecular target: T1, 5-hydroxytryptamine receptor 1A (Homo sapiens, UniProt P08908); assay: Binding affinity against [3H]8-OH-DPAT-labeled 5-hydroxytryptamine 1A receptor sites in cloned CHO cells; assay type: cell-based
T1 sequence (P08908 whole entry): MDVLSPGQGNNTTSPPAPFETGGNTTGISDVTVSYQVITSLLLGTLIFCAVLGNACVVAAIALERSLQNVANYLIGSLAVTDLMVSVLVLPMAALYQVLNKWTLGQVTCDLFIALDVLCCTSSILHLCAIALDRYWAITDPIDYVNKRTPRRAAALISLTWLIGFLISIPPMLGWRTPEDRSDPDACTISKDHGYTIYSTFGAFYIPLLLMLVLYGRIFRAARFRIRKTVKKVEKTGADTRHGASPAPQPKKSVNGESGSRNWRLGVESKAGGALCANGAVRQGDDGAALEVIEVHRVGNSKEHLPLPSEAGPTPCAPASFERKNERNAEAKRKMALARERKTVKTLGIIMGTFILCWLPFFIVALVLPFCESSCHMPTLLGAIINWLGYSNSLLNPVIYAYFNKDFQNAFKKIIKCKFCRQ
Method in brief: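 Competition binding against [3H]-8-OH-DPAT (85 Ci/mmol, 1.2 nM) using 11 dilutions of test compound. Receptor was cloned mammalian 5-HT1A expressed in CHO-K1 cells. IC50 from a one-site nonlinear least-squares fit, converted to Ki by Cheng-Prusoff. Ki reported ±SEM.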

Mus musculus [22] = assay: Swimming activity of the treated mice/control mice at 41 umol/kg, sc (p < 0.001); assay type: functional
Rattus norvegicus [23] = assay: 5-HTP accumulation in hemispheres of reserpinized rats following peroral administration; assay type: functional; settings: po
Rattus norvegicus [24] = assay: Oral availability obtained from blood plasma levels of the parent compound following 1 uMol /kg intravenous and 20 umol /kg peroral administration; assay type: functional, organism-based
Method in brief: (§3)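 Male Sprague-Dawley rats (300 g) with arterial catheters, sampled from 24 h after surgery for 10-24 h; oral groups starved 18 h with free water. Blood levels measured by GC/MS with internal standard, samples run in duplicate. Availability from po vs iv AUC (n = 4), dosed 1 μmol/kg iv and 20 μmol/kg po.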

Mus musculus [25] = assay: Swimming activity of the treated mice/control mice at 4.0 umol/kg, sc (p < 0.001); assay type: functional
Rattus norvegicus [26] = assay: DOPA accumulation in corpus striatum of reserpinized rats following peroral administration at highest dose tested (50 umol/kg); Inactive; assay type: functional, organism-based
[27] = Half-life time in rats; assay type: ADME, organism-based; settings: rat, in vivo; method in brief: as §3
Rattus norvegicus [28] = assay: DOPA accumulation in hemispheres of reserpinized rats following peroral administration at highest dose tested (50 umol/kg); Inactive; assay type: functional, organism-based
Rattus norvegicus [29] = assay: 5-HTP accumulation in corpus striatum of reserpinized rats following peroral administration; assay type: functional; settings: po
Rattus norvegicus [30] = assay: In vivo motor activity at 0.2 umol/kg (sc) in male rats expressed as accumulated counts/30 min (p < 0.05); assay type: functional
Mus musculus [31] = assay: Swimming activity of the treated mice/control mice at 1.2 umol/kg, sc; assay type: functional
Rattus norvegicus [32] = assay: 5-HTP accumulation in limbic system of reserpinized rats following peroral administration; assay type: functional; settings: po
Rattus norvegicus [33] = assay: In vivo motor activity at 10 umol/kg (po) in male rats expressed as accumulated counts/30 min (p < 0.05)
Rattus norvegicus [34] = assay: DOPA accumulation in limbic system of reserpinized rats following peroral administration at highest dose tested (50 umol/kg); Inactive; assay type: functional, organism-based
Rattus norvegicus [35] = organism: Rattus norvegicus; assay: Compound was tested for gross behavioral response in rats; full-blown 5-HT syndrome; assay type: functional, organism-based
Rattus norvegicus [36] = assay: In vivo motor activity at 61 umol/kg (po) in male rats expressed as accumulated counts/30 min (p < 0.001); assay type: functional
Mus musculus [37] = assay: Swimming activity of the treated mice/control mice at 39 umol/kg, sc (p < 0.01); assay type: functional
Rattus norvegicus [38] = assay: In vivo motor activity at 5 umol/kg (sc) in male rats expressed as accumulated counts/30 min (p < 0.001); assay type: functional
Rattus norvegicus [39] = assay: In vivo motor activity at 50 umol/kg (po) in male rats expressed as accumulated counts/30 min (p < 0.001); assay type: functional
Mus musculus [40] = assay: Swimming activity of the treated mice/control mice at 6.6 umol/kg, sc; assay type: functional
Rattus norvegicus [41] = assay: DOPA accumulation in limbic system of reserpinized rats following peroral administration at highest dose tested (50 umol/kg); Partially active; assay type: functional, organism-based
Felis catus [42] = assay: Maximum decrease in sympathetic nerve discharge in anesthetized cat.; assay type: functional; method in brief: as §1
Rattus norvegicus [43] = assay: In vivo motor activity at 50 umol/kg (sc) in male rats expressed as accumulated counts/30 min (p < 0.01); assay type: functional
Mus musculus [44] = assay: Swimming activity of the treated mice/control mice at 39 umol/kg, sc (p < 0.001); assay type: functional
Mus musculus [45] = assay: Swimming activity of the treated mice/control mice at 3.9 umol/kg, sc (p < 0.001); assay type: functional

SMILES | BP (Felis catus [2]) | ED50 (Felis catus [6]) | ED50 (Rattus norvegicus [7]) | ED50 (Rattus norvegicus [9]) | ED50 (Rattus norvegicus [10]) | Swimming activity (Mus musculus [11]) | Max decrease (Felis catus [13]) | Response (Rattus norvegicus [14]) | ED50 (Mus musculus [16]) | Max decrease (Felis catus [17]) | ED50 (Mus musculus [19]) | ED50 (Rattus norvegicus [20]) | Ki [21] | ED50 (Rattus norvegicus [1]) | ED50 (Rattus norvegicus [23]) | ED50 (Rattus norvegicus [26]) | ED50 (Rattus norvegicus [28]) | ED50 (Rattus norvegicus [29]) | ED50 (Rattus norvegicus [3]) | ED50 (Rattus norvegicus [5]) | further results
CCCN1CCC2c3c(cccc3C(N)=O)CCC21 (racemic) | 82% | 0.1 µmol/kg | 1.25 µmol/kg | 0.95 µmol/kg | 0.009 µmol/kg | 6.6 | 63 | Partially active | 28 µmol/kg | 33 | 3.8 µmol/kg | 0.93 µmol/kg | 2.9 nM | – | – | – | – | – | – | – | NA (Rattus norvegicus [1]): inactive; NA (Rattus norvegicus [3]): inactive; Swimming activity (Mus musculus [4]): 1.2; NA (Rattus norvegicus [5]): inactive; half-life [8]: 1.5 h; bioavailability (Rattus norvegicus [12]): 70%; Accumulated counts/30 min (Rattus norvegicus [15]): 88; Swimming activity (Mus musculus [18]): 2.9
CCCN(CCC)C1CCc2cccc(O)c2C1 (racemic) [8-OH-DPAT] | 66% | 0.03 µmol/kg | 0.063 µmol/kg | 0.052 µmol/kg | 0.006 µmol/kg | 4.6 T/C | 57 | – | 30 µmol/kg | 2 | 3 µmol/kg | 0.052 µmol/kg | – | inactive | 7.6 µmol/kg | inactive | inactive | 7.9 µmol/kg | inactive | inactive | Swimming activity (Mus musculus [22]): 3.4 T/C; bioavailability (Rattus norvegicus [24]): 2.4%; Swimming activity (Mus musculus [25]): 6.7 T/C; half-life [27]: 1 h; Accumulated counts/30 min (Rattus norvegicus [30]): 66; Swimming activity (Mus musculus [31]): 0.9 T/C; ED50 (Rattus norvegicus [32]): 3 µmol/kg; Accumulated counts/30 min (Rattus norvegicus [33]): 17; ED50 (Rattus norvegicus [34]): inactive; Response (Rattus norvegicus [35]): Active; Accumulated counts/30 min (Rattus norvegicus [36]): 883
O=C(NCCN1CCN(c2cccc3c2OCC(CO)O3)CC1)c1ccc(F)cc1 (single isomer, unassigned; (+)) | 79% | 0.14 µmol/kg | 0.63 µmol/kg | 0.55 µmol/kg | 0.16 µmol/kg | – | 55 | – | 1.6 µmol/kg | – | 0.16 µmol/kg | 0.63 µmol/kg | 2.9 nM | inactive | 0.36 µmol/kg | inactive | inactive | 0.27 µmol/kg | inactive | inactive | Swimming activity (Mus musculus [37]): 3.3; Accumulated counts/30 min (Rattus norvegicus [38]): 84; Accumulated counts/30 min (Rattus norvegicus [39]): 135; ED50 (Rattus norvegicus [32]): 0.36 µmol/kg; Swimming activity (Mus musculus [40]): 0.6; Response (Rattus norvegicus [35]): Active; ED50 (Rattus norvegicus [41]): Weak activity; Max decrease (Felis catus [42]): 2
CCCN1CCC2c3c(cccc3C(N)=O)CC[C@@H]21 (single isomer, unassigned; (+)-3a) [listing 1 of 2 here] | – | – | 5.2 µmol/kg | 1.6 µmol/kg | > 1.2 µmol/kg | 4.7 | – | – | 28 µmol/kg | – | 8.9 µmol/kg | 1.8 µmol/kg | 17 nM | – | – | – | – | – | – | – | Accumulated counts/30 min (Rattus norvegicus [43]): 17; Swimming activity (Mus musculus [31]): 1; Swimming activity (Mus musculus [44]): 8.3; Swimming activity (Mus musculus [45]): 4
CCCN1CCC2c3c(cccc3C(N)=O)CC[C@@H]21 (single isomer, unassigned; (+)-3a) [listing 2 of 2 here] | – | – | – | – | – | – | – | Partially active | – | – | – | – | – | inactive | – | – | – | – | inactive | inactive | –
